Compound activity: PubChem BioAssay, Johns Hopkins Ion Channel Center
In the library only some 2.9% were active in any assay of this set; here they are far more common.
TRPC4 agonist = activators of mouse TRPC4 channel; B-score at 10 µM; actives 0.49% (n = 310,000); HEK293 TRPC4beta/mu-opioid, Fluo4 calcium fluorescence; hits give high values;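 active = B-score above 5 SD of library B-scores, and initial fluorescence ratio not above library mean plus 5 SD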;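 note: positive B-score marks a calcium rise read as TRPC4 activation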
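System: HEK293 cells stably co-expressing mouse TRPC4beta and mu-opioid receptor; Schedule: Fluo4 dye loading 45 min at room temperature, 110 s recording; Detection: Fluo4 fluorescence, kinetic; Evaluation: B-scored integrated calcium fluorescence ratio; Controls: buffer (low) and maximal DAMGO (high).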
TRPC4 PAM = allosteric potentiators of mouse TRPC4 channel; HEK293 TRPC4beta/mu-opioid, DAMGO EC20, Fluo-4 Ca2+ flux; hits give high values; actives 0.42% (n = 310,000); Q9QUQ5; B-score at 10 µM;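 active = B-score of calcium response area above 5 SD of library B-scores, with initial fluorescence ratio within 5 SD of library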;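 note: B-score of integrated fluorescence ratio over time as area under calcium response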
TRPC6 act = activates the mouse TRPC6 cation channel | actives 0.13% (n = 310,000) | B-score at 10 µM | HEK293-TRPC6 membrane potential dye fluorescence; hits give high values | AID 2550;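 active = B-score of the integrated fluorescence ratio above library mean plus 3 SD, and starting fluorescence ratio within library mean plus 5 SD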;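 note: higher score means more depolarization so channel activation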
Target sequence (Q61143 whole entry, looked up): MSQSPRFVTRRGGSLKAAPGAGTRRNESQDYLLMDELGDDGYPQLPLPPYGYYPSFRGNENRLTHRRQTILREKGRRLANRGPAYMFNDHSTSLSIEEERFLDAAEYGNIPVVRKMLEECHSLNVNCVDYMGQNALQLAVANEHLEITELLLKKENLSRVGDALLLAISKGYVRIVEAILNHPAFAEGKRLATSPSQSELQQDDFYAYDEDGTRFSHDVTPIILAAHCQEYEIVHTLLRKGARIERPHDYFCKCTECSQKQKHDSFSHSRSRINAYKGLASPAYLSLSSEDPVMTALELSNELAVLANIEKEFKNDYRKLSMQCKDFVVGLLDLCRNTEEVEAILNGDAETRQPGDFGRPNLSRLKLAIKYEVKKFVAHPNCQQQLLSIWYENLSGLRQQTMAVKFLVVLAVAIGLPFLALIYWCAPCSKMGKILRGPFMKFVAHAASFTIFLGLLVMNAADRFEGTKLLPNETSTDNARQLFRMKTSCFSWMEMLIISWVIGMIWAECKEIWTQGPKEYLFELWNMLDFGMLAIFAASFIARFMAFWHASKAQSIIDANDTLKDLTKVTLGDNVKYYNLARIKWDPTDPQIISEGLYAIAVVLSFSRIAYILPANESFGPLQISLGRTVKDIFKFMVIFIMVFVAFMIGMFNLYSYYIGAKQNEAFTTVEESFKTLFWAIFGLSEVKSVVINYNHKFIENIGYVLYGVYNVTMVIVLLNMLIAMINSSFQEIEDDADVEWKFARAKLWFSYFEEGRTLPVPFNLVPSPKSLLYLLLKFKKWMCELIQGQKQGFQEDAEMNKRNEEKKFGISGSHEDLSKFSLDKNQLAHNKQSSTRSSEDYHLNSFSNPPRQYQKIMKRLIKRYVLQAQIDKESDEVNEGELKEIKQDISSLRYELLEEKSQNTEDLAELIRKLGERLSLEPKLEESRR
TRPC4 block = TRPC4 (mouse) channel inhibition; Q9QUQ5; HEK293 TRPC4beta/mu-opioid, DAMGO-evoked Fluo4 calcium flux; hits give low values; B-score at 10 µM; actives 0.39% (n = 300,000); AID 2247;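 active = B-score over 3 SD under the library average, no early fluorescence shift, positive overall ratio signal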
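Assay system: HEK293 cells with stable TRPC4beta plus mu-opioid receptor expression; Probe or stimulus: DAMGO in two steps, submaximal then maximal; Dosing: single-point compound dosing; Measured by: Fluo4 calcium-dye fluorescence, kinetic read; Read-out basis: B score from integrated Fluo4 fluorescence ratio.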
TRPC6 inh = inhibitors of mouse TRPC6 channel | HEK293-TRPC6, membrane potential dye, ACh-evoked depolarization; hits give low values | AID 2553 | actives 1.1% (n = 310,000) | B-score at 10 µM;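 active = B-score under library mean minus 3 SD, initial fluorescence not abnormally high, positive integrated signal ratio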;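 note: B-score derived from integrated fluorescence ratio over the kinetic read; more negative B-score means stronger inhibition of depolarization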
Kir21 inh = blocks the mouse Kir2.1 inward-rectifier potassium channel; P35561; HEK293-Kir2.1, FluxOR thallium flux fluorescence; hits give low values; B-score at 10 µM; actives 0.85% (n = 310,000); AID 1672;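 active = fluorescence ratio B-score at or below minus 3 SD of library scores, with starting-brightness B-score within 2 SD, cut at about -4.2 in these data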;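 note: channel flux triggered by added potassium and thallium sulfate stimulus; B-score of peak minus minimum fluorescence over baseline after thallium stimulus; more negative B-score means stronger Kir2.1 block with less thallium influx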
TRPC4 sel inh 2 = mouse TRPC4 off-target activity of TRPC6 inhibitors, second screen | shares compounds with TRPC6 inh | HEK293 TRPC4/MOR, membrane potential dye fluorescence; channel activated by saturating DAMGO dose | inhibition, % at 10 µM | actives 42% (n = 920) | AID 2776;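 active = compounds whose fluorescence signal differed from control wells by over 3 SD, either direction, in both duplicate plates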
TRPC4 spec = tests whether TRPC6 inhibitors also affect mouse TRPC4; shares compounds with TRPC6 inh; HEK293 TRPC4/mu-opioid, membrane potential fluorescence; activity change, negative = inhibition, % at 10 µM; actives 61% (n = 920); AID 2777;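 active = rise or fall in signal beyond 3 SD of buffer-only wells in both replicate plates, either sign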;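 note: integrated kinetic ratio of fluorescence range over baseline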
HEK293 MPD ctr 2-1 = second counter-screen for TRPC6 inhibitors: parental HEK293 cells | parental HEK293 membrane potential dye fluorescence; maximal acetylcholine challenge after compound addition | actives 31% (n = 920) | signal change vs control, % at 10 µM | shares compounds with TRPC6 inh;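 active = membrane potential signal moving either way by over 3 SD of the maximum-effect control, in both duplicate plates, meaning non-specific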
HEK293 MPD ctr-1 = checks TRPC6 inhibitor effects in parental HEK293 cells. shares compounds with TRPC6 inh. AID 2780. parental HEK293 membrane potential dye fluorescence. membrane potential signal change, % at 10 µM. actives 60% (n = 920);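 active = membrane potential signal shifting up or down by more than 3 SD of buffer-only wells, on both duplicate plates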
HEK293 MPD ctr-2 = checks TRPC6 modulator effects in parental HEK293 cells; shares compounds with TRPC6 inh; membrane potential dye fluorescence; membrane potential signal change, % at 10 µM; actives 51% (n = 2,400);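 active = membrane potential signal moves up or down beyond 5 SD from buffer-only wells, on both duplicate plates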
HEK293 MPD ctr 2-2 = second check of TRPC6 modulator effects in parental HEK293 cells; inhibition, % at 10 µM; membrane potential dye fluorescence; after compound, maximal acetylcholine stimulation; actives 14% (n = 2,400); shares compounds with TRPC6 inh;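 active = membrane potential signal drops by more than 5 SD from the mean control signal, in both duplicate plates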;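 note: plate controls were acetylcholine ECmax control wells for no effect and buffer only wells for full effect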
TRPC4 ctr mod = mouse TRPC4 off-target activity of TRPC6 modulators. shares compounds with TRPC6 inh. HEK293 TRPC4/mu-opioid, membrane potential fluorescence. percent change from control (negative = decrease, positive = increase), % at 10 µM. actives 69% (n = 2,400);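 active = membrane potential signal moved up or down beyond 5 SD of buffer control wells, in both duplicate plates, actives on both sides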;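 note: plate controls were assay buffer wells for no effect and DAMGO maximal-effect wells for full effect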
TRPC4/MOR inh 2 = second check of whether TRPC6 modulators also affect mouse TRPC4 | actives 55% (n = 2,400) | inhibition, % at 10 µM | HEK293 TRPC4/mu-opioid, membrane potential dye fluorescence; stimulated with maximal-effect DAMGO | AID 488928 | shares compounds with TRPC6 inh;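 active = drop in membrane potential signal beyond 5 SD of the control wells in both duplicate plates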;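 note: TRPC4 counter screen for TRPC6 hits run under conditions tuned for TRPC6 not TRPC4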
TRPC6 inh conf = mouse TRPC6 inhibitor confirmation. shares compounds with TRPC6 inh. HEK293-TRPC6, membrane potential dye, ACh-evoked depolarization. inhibition, % at 10 µM. actives 43% (n = 3,300);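 active = fluorescence ratio falls more than 5 SD below the full-stimulation control mean, in both duplicate runs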;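 note: integrated fluorescence ratio of peak minus minimum over baseline after agonist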
TRPC6 act conf = mouse TRPC6 activator confirmation. shares compounds with TRPC6 inh. actives 11% (n = 2,800). activation, % at 10 µM. HEK293-TRPC6 membrane potential dye fluorescence, FDSS;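 active = ratio signal rise beyond 5 SD above unstimulated control wells' mean, seen in both duplicate runs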;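 note: plate controls were buffer EC0 wells for no effect and acetylcholine ECmax response for full effect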
Numbers without * were called inactive; i = inactive; . = no result shown.

SMILES | TRPC4 agonist | TRPC4 PAM | TRPC6 act | TRPC4 block | TRPC6 inh | Kir21 inh | TRPC4 sel inh 2 | TRPC4 spec | HEK293 MPD ctr 2-1 | HEK293 MPD ctr-1 | HEK293 MPD ctr-2 | HEK293 MPD ctr 2-2 | TRPC4 ctr mod | TRPC4/MOR inh 2 | TRPC6 inh conf | TRPC6 act conf
Cc1ccc(S(=O)(=O)Nc2cc(NC(=O)CN3CCOCC3)ccc2Cl)cc1 | i | i | i | i | i | -0.61 | . | . | . | . | . | . | . | . | . | .
COC(=O)/C=C1/SC(=NC(=O)c2ccc(Cl)cc2)NC1=O | i | i | 14* | i | i | -1.1 | . | . | . | . | 134%* | i | 20%* | i | i | 56%*
O=[N+]([O-])c1cc(-c2ccc(/C=N\n3cnnc3)o2)cc([N+](=O)[O-])c1 | i | i | i | i | -6.2* | 0.56 | . | . | . | . | -234%* | 63%* | -34%* | 42%* | i | i
O=C(Nc1ccccc1Cl)N1CCCN(c2nc(-c3ccccc3)ns2)CC1 | i | i | i | i | -5.1* | -0.06 | . | . | . | . | i | i | i | i | i | i
COc1ccc(CCNc2oc(-c3ccc(OC)c(OC)c3)nc2C#N)cc1 | i | i | i | i | i | 1.9 | . | . | . | . | . | . | . | . | . | .
COc1ccccc1NC(=O)Cc1noc(CN(C)Cc2cccs2)n1 | i | i | i | i | i | 0.22 | . | . | . | . | . | . | . | . | . | .
CCOC(=O)N1CCC(NC(=S)Nc2ccc3nc(N4CCN(CC)CC4)cc(C)c3c2)CC1 | i | i | i | i | i | -2.4 | . | . | . | . | . | . | . | . | . | .
CCOP(=O)(OCC)c1nc(-c2ccccc2)oc1N1CCCCC1 | i | i | i | i | i | 0.52 | . | . | . | . | . | . | . | . | . | .
COc1ccc(/C=N/Nc2nc3ccccc3[nH]2)cc1OC | i | i | i | i | -5.2* | -2.1 | . | . | . | . | -101%* | i | -18%* | 50%* | 59%* | i
Cc1ccc2ccc3cccnc3c2n1 | i | i | i | i | -5.8* | 0.92 | . | . | . | . | -248%* | i | -36%* | i | 44%* | i
COCC(=O)Nc1ncc(S(=O)(=O)c2ccc([N+](=O)[O-])cc2)s1 | i | i | i | i | i | 0.75 | . | . | . | . | . | . | . | . | . | .
COc1ccc2c(c1)c(/C=N/Nc1nc3ccccc3[nH]1)c(C)n2C | i | i | i | i | -8.2* | 0.21 | . | . | . | . | -122%* | i | -36%* | 75%* | 38%* | i
